Results taken from ChEMBL document CHEMBL4433236, “Synthesis and structure activity relationships of a series of 4-amino-1H-pyrazoles as covalent inhibitors of CDK14” (Bioorg Med Chem Lett, 2019).
Activity calls are given as the source filed them. The rule behind the calls is not given here.

Assays:
[1] = target: T1, Cyclin-dependent kinase 14 (Homo sapiens, UniProt O94921); assay: Inhibition of FLAG-tagged CDK14 (unknown origin) expressed in human HEK293 cells assessed as blocking of CDK14 pulldown incubated for 4 hrs by biotinylated JNK-IN- based pull down assay; type: cell-based
How it was run: (§1)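 Cells were treated with compound at various doses for 4 h and then lysed. Lysates were incubated with biotinylated JNK-IN-7 and captured on streptavidin-coated beads. CDK14 capture was detected by western blot.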

[2] = target: Cyclin-dependent kinase 14/Cyclin-Y (Homo sapiens, UniProt O94921); assay: Inhibition of recombinant GST-tagged human full length CDK14/cyclin Y (2 to end residues) preincubated for 30 mins by Lantha screen eu binding assay; type: protein-complex assay
How it was run: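 CDK14 binding was measured in a LanthaScreen binding assay. IC50 is the average of three replicates, reported ± standard error.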

[3] = target: T1, Cyclin-dependent kinase 14; assay: Inhibition of FLAG-tagged CDK14 (unknown origin) expressed in human HEK293 cells assessed as blocking of CDK14 pulldown up to 1000 nM incubated for 4 hrs by biotinylated JNK-IN- based pull down assay; type: cell-based; how it was run: as §1
[4] = tested on: HCT-116; assay: Antiproliferative activity against human HCT116 cells assessed as reduction in cell viability after 72 hrs by cell titer glo-based luminescence assay; type: functional; settings: HCT-116, 72 h
[5] = target: Cyclin-dependent kinase 16 (Homo sapiens) (UniProt Q00536); assay: Inhibition of CDK16 in human HCT116 cells at 1 uM incubated for 4 hrs by KINATIV live cell profiling protocol based assay
How it was run: (§2)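 Cellular kinase selectivity was profiled on the KiNativ platform, with compounds tested at 1 μM.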

[6] = target: CDK2/Cyclin-Y (Homo sapiens, UniProt P24941+Q8ND76); assay: Inhibition of recombinant NanoLuc-tagged CDK2/cyclin Y expressed in human HCT116 cells at 1 uM incubated for 20 to 24 hrs by NanoBRET assay; type: cell-based
[7] = target: Cyclin-dependent kinase 17 (Homo sapiens) (UniProt Q00537); assay: Inhibition of CDK17 in human HCT116 cells at 1 uM incubated for 4 hrs by KINATIV live cell profiling protocol based assay; how it was run: as §2
[8] = target: Cyclin-dependent kinase 18 (Homo sapiens) (UniProt Q07002); assay: Inhibition of CDK18 in human HCT116 cells at 1 uM incubated for 4 hrs by KINATIV live cell profiling protocol based assay; how it was run: as §2
[9] = target: T1, Cyclin-dependent kinase 14; assay: Inhibition of FLAG-tagged CDK14 (unknown origin) expressed in human HEK293 cells assessed as blocking of CDK14 pulldown at 500 to 1000 nM incubated for 4 hrs by biotinylated JNK-IN- based pull down assay; type: cell-based; how it was run: as §1

T1 sequence (O94921 whole entry): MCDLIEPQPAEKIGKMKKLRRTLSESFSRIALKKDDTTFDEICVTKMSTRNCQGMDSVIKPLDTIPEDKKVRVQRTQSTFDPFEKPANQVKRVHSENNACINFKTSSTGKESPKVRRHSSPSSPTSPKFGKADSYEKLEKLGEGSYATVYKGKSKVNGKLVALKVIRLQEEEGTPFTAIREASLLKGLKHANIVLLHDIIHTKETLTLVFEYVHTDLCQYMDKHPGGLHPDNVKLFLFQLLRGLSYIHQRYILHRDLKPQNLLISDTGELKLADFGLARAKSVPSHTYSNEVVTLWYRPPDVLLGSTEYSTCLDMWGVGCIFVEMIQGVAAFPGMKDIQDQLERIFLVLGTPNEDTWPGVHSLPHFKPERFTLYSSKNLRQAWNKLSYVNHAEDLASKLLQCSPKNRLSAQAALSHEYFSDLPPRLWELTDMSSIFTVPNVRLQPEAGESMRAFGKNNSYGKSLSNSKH
Chain of Cyclin-dependent kinase 14/Cyclin-Y (O94921 whole entry): as above
Chain of Cyclin-dependent kinase 14/Cyclin-Y (Q8ND76 whole entry, further chain): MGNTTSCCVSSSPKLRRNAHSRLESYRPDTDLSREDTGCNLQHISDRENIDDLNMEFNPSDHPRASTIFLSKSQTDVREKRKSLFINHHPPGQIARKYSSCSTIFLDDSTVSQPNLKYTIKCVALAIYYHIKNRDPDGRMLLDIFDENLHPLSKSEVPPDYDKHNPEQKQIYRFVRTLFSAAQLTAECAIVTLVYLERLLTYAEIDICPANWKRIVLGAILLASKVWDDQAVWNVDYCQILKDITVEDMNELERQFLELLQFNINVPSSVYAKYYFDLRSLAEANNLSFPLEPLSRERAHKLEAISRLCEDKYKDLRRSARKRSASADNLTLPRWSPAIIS
Chain of Cyclin-dependent kinase 18 (Homo sapiens) (Q07002 whole entry): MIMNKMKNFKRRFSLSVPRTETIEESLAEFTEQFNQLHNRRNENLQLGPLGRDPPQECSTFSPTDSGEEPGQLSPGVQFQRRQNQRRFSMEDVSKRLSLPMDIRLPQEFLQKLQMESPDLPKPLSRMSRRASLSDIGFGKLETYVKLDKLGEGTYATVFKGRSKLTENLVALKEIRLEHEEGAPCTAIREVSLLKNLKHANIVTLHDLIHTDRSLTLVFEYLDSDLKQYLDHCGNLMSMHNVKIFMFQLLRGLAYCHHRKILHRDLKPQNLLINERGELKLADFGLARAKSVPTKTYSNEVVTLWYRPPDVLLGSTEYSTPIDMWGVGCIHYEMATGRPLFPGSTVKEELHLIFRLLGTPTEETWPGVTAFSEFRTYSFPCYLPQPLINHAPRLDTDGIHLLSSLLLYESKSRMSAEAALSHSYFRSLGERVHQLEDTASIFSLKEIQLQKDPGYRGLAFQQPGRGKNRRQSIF
Chain of Cyclin-dependent kinase 17 (Homo sapiens) (Q00537 whole entry, looked up): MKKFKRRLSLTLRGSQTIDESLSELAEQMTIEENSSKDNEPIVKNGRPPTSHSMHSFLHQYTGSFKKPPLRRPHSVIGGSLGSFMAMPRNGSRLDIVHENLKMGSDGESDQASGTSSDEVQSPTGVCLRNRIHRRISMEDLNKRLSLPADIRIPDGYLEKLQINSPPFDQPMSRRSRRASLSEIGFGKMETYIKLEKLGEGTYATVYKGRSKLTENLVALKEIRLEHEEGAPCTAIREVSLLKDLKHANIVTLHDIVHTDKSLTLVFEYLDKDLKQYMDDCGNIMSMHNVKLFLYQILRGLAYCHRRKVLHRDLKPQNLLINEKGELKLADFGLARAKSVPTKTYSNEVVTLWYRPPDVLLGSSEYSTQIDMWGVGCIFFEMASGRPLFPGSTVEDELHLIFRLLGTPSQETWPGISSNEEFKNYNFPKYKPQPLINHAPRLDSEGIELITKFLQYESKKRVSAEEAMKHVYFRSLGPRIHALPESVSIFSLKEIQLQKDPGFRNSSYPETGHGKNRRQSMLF
Chain of Cyclin-dependent kinase 16 (Homo sapiens) (Q00536 whole entry): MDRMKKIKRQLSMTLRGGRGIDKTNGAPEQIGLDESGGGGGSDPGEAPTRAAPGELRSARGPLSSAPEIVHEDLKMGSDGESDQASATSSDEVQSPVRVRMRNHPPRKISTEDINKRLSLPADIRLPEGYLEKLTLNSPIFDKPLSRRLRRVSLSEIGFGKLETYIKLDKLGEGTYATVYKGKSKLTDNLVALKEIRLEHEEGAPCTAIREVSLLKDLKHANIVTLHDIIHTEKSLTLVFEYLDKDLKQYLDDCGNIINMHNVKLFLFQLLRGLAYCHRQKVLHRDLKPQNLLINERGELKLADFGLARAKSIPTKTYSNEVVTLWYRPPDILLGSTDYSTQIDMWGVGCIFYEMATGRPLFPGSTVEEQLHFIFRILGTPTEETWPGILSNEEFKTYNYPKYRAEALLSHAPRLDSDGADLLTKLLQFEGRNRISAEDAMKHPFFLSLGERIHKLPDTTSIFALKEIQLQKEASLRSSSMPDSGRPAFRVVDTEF

SMILES | IC50 [1] [µM] | IC50 [2] [µM] | IC50 [4] [µM] | other results
CN(C)CC/C=C/C(=O)Nc1ccc(S(=O)(=O)N2CC[C@@H](NC(=O)c3n[nH]cc3NC(=O)c3c(Cl)cccc3Cl)C2)cc1 | > 1 | 0.041 | > 10 | inhibition [3]: Active
CN(C)C/C=C/C(=O)Nc1cccc(S(=O)(=O)N2CCC(NC(=O)c3n[nH]cc3NC(=O)c3c(Cl)cc(Cl)cc3Cl)CC2)c1 |  |  | 1.14 to 5.9 | inhibition [5]: > 90%; IC50 [6]: 0.256 µM; inhibition [7]: > 75%; inhibition [8]: > 75%
CN(C)C/C=C/C(=O)Nc1cccc(S(=O)(=O)N2CCC(NC(=O)c3n[nH]cc3NC(=O)c3ccccc3)CC2)c1 | 1 | 0.003 | 0.44 | 
C=CC(=O)Nc1cccc(C(=O)Nc2ccc(NC(=O)c3n[nH]cc3NC(=O)c3c(Cl)cccc3Cl)c(C)c2)c1 |  | > 1 |  | 
Cc1cc(NC(=O)c2cccc(NC(=O)/C=C/CN(C)C)c2)ccc1NC(=O)c1n[nH]cc1NC(=O)c1c(Cl)cccc1Cl |  | > 1 | 0.32 | 
CN(C)C/C=C/C(=O)Nc1cccc(C(=O)Nc2ccc(NC(=O)c3n[nH]cc3NC(=O)c3c(Cl)cccc3Cl)cc2)c1 | 1 |  | 0.038 | inhibition [9]: Active
C=CC(=O)Nc1cccc(C(=O)N2CCC(NC(=O)c3n[nH]cc3NC(=O)c3c(Cl)cccc3Cl)CC2)c1 |  | 0.045 | 0.032 | inhibition [9]: Active
